System: Mus musculus
Test: Effective dose required to produce analgesic action in mice after peroral administration
Assay type: functional
Conditions: po
Method in brief: (§1)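 Acetic acid writhing test in mice, 10 per group. Drug given sc or po; sc dosing simultaneous with ip 0.7% AcOH. Starting 15 min after AcOH, writhing observed for 5 min at 15-min intervals, four times in all. A mouse writhing more than once within 5 min counted as having no analgesic effect.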

SMILES	ED50 [mg/kg]
CC(=O)Sc1ccc2c(c1)[C@]1(C)CCN(C)C(C2)[C@@H]1C	4.5
C[C@H]1C2Cc3ccc(SC(=O)c4ccccc4)cc3[C@]1(C)CCN2C	1.05
CC(C)=CCN1CC[C@@]2(C)c3cc(SC(=O)c4ccccc4)ccc3C[C@@H]1[C@@H]2C	0.74
C[C@H]1C2Cc3ccc(SC(=O)C(C)(C)C)cc3[C@]1(C)CCN2C	6.4
C[C@H]1C2Cc3ccc(O)cc3[C@]1(C)CCN2CCc1cccs1	0.071
C[C@H]1C2Cc3ccc(SC(=O)c4ccccc4)cc3[C@]1(C)CCN2CCc1ccccc1	1.7
C[C@H]1[C@H]2Cc3ccc(O)cc3[C@@]1(C)CCN2C	0.27
COc1ccc(C(=O)Sc2ccc3c(c2)[C@]2(C)CCN(CCc4ccccc4)C(C3)[C@@H]2C)cc1	5.3
CCC(=O)Sc1ccc2c(c1)[C@]1(C)CCN(CCc3ccccc3)C(C2)[C@@H]1C	7
CC(C)=CCN1CC[C@@]2(C)c3cc(SC(=O)c4ccccc4)ccc3CC1[C@@H]2C	4
C[C@H]1[C@H]2Cc3ccc(SC(=O)c4ccccc4)cc3[C@]1(C)CCN2C	1
C[C@H]1C2Cc3ccc(SC(=O)C(C)(C)C)cc3[C@]1(C)CCN2CCc1ccccc1	5.2
CC(C)=CCN1CC[C@@]2(C)c3cc(O)ccc3C[C@@H]1[C@@H]2C	0.36
C[C@H]1C2Cc3ccc(SC(=O)c4ccc(Cl)cc4)cc3[C@]1(C)CCN2C	2.8
CCOC(=O)Sc1ccc2c(c1)[C@]1(C)CCN(CCc3ccccc3)C(C2)[C@@H]1C	18.5
CC(C)=CCN1CC[C@@]2(C)c3cc(SC(=O)c4ccc(Cl)cc4)ccc3CC1[C@@H]2C	6
COc1ccc(C(=O)Sc2ccc3c(c2)[C@]2(C)CCN(C)C(C3)[C@@H]2C)cc1	4.8
C[C@H]1C2Cc3ccc(O)cc3[C@@]1(C)CCN2CCc1ccccc1	0.135
COc1ccc(C(=O)Sc2ccc3c(c2)[C@]2(C)CCN(CC=C(C)C)C(C3)[C@@H]2C)cc1	5.3
CN1CC[C@]23c4c5ccc(O)c4O[C@H]2[C@@H](O)C=C[C@H]3[C@H]1C5 [MORPHINE]	0.52
C[C@H]1C2Cc3ccc(O)cc3[C@]1(C)CCN2C	0.46
CC(C)=CCN1CC[C@]2(C)c3cc(O)ccc3C[C@H]1[C@H]2C [(+)-PENTAZOCINE]	1.6
C[C@H]1C2Cc3ccc(OC(=O)c4ccccc4)cc3[C@]1(C)CCN2C	1.7
CC(C)=CCN1CC[C@@]2(C)c3cc(OC(=O)c4ccccc4)ccc3CC1[C@@H]2C	2.6

System: Mus musculus
Test: Percent analgesic activity in mice after peroral administration at dose 10 mg/kg
Assay type: functional
Conditions: route oral
Method in brief: as §1

SMILES	Analgesic activity [%]
CC(C)=CCN1CC[C@@]2(C)c3cc(SC(=O)C(C)(C)C)ccc3CC1[C@@H]2C	50

System: Mus musculus
Test: Percent analgesic activity in mice after subcutaneous administration at dose 10 mg/kg
Assay type: functional
Conditions: not given
Method in brief: as §1

SMILES	Analgesic activity [%]
CC(C)=CCN1CC[C@@]2(C)c3cc(SC(=O)c4ccccc4)ccc3C[C@H]1[C@@H]2C	20
C[C@H]1[C@@H]2Cc3ccc(SC(=O)c4ccccc4)cc3[C@]1(C)CCN2C	30
CC(C)=CCN1CC[C@]2(C)c3cc(O)ccc3C[C@H]1[C@H]2C [(+)-PENTAZOCINE]	20

System: Mus musculus
Test: Percent analgesic activity in mice after subcutaneous administration; 20-30%
Assay type: functional
Conditions: not given
Method in brief: as §1

SMILES	Analgesic activity [%]
C[C@H]1[C@@H]2Cc3ccc(O)cc3[C@]1(C)CCN2C [METAZOCINE]	20

Molecular target: Opioid receptor (Rattus norvegicus, UniProt P33533+P34975+P33535)
Test: Inhibitory activity against opiate receptor in rat using [3H]naloxone as radioligand
Conditions: not given

SMILES	IC50 [nM]
C[C@H]1C2Cc3ccc(SC(=O)c4ccccc4)cc3[C@]1(C)CCN2C	1530
C[C@H]1C2Cc3ccc(OC(=O)c4ccccc4)cc3[C@]1(C)CCN2C	107

System: not listed separately
Test: Ratio of ED50 with/without Naloxone (0.2 mg/kg) after simultaneous injection of drug
Assay type: organism-based
Conditions: not given
Method in brief: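 Mouse acetic acid writhing test (ip 0.7% AcOH, 10 mice/group, four 5-min observations at 15-min intervals; more than one writhe in 5 min = no analgesia). ED50 determined with drug alone and with naloxone 0.2 mg/kg injected simultaneously with the drug; value is ratio of ED50 with/without naloxone.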

SMILES	Ratio
C[C@H]1C2Cc3ccc(SC(=O)c4ccccc4)cc3[C@]1(C)CCN2C	1.7
C[C@H]1C2Cc3ccc(OC(=O)c4ccccc4)cc3[C@]1(C)CCN2C	6.4

System: Mus musculus
Test: Percent analgesic activity in mice after peroral administration at dose 20 mg/kg
Assay type: functional
Conditions: route oral
Method in brief: as §1

SMILES	Analgesic activity [%]
C[C@H]1C2Cc3ccc(SC(=O)c4ccc(Cl)cc4)cc3[C@]1(C)CCN2CCc1ccccc1	40
C[C@H]1C2Cc3ccc(SC(=O)c4ccccc4)cc3[C@]1(C)CCN2CCc1cccs1	40
C[C@H]1C2Cc3ccc(SC(=O)c4ccccc4)cc3[C@]1(C)CCN2Cc1ccccc1	30

— ChEMBL document CHEMBL1122844, “Novel nonnarcotic analgesics with an improved therapeutic ratio. Structure-activity relationships of 8-(methylthio)- and 8-(acylthio)-1,2,3,4,5,6-hexahydro-2,6-methano-3-benzazocines” (J Med Chem, 1985)
